Results from ChEMBL document CHEMBL4033795, “Design, Synthesis, and Structure-Activity Relationship Study of 2-Oxo-3,4-dihydropyrimido[4,5- d]pyrimidines as New Colony Stimulating Factor 1 Receptor (CSF1R) Kinase Inhibitors” (J Med Chem, 2018).

Assays:
[1] = biological target: Macrophage colony-stimulating factor 1 receptor (Homo sapiens, UniProt P07333); test: Inhibition of recombinant human His-tagged CSF1R cytoplasmic domain (538 to 910 residues) expressed in baculovirus using tyr4 peptide as substrate after 1 hr by FRET-based Z'-Lyte assay
Macrophage colony-stimulating factor 1 receptor, sequence (P07333 whole entry, the tested form may be a part): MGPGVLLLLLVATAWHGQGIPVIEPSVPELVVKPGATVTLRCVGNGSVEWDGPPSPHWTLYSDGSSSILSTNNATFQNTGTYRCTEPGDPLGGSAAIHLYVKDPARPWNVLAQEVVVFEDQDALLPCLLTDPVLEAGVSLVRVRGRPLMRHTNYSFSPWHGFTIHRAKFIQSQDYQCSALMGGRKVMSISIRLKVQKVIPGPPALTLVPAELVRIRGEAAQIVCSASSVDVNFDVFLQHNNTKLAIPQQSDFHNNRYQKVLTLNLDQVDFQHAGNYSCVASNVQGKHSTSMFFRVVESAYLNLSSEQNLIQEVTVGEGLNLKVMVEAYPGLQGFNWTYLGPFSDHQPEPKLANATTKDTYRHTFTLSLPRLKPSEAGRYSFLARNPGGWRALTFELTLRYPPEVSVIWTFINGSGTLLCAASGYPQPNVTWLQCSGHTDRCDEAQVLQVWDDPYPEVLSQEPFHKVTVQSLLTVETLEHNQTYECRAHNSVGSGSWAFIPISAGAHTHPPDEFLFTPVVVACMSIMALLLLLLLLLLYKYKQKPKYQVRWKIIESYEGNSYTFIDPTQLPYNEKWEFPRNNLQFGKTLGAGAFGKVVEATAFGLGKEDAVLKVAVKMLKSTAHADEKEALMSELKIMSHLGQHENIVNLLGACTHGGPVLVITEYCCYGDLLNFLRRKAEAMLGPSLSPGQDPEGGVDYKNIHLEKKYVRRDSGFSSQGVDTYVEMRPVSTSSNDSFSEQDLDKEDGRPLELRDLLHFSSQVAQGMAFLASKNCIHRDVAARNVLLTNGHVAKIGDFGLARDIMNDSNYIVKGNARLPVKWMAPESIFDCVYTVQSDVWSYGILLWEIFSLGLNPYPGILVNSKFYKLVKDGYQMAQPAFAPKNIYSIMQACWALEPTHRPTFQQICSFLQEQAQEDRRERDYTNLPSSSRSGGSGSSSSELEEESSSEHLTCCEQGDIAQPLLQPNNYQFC
Procedure, shortened: (§1)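 Z′-Lyte FRET assay with CSF1R or EGFR and 2 μM Tyr4 peptide substrate in 1× kinase buffer. ATP was supplied as a 100 μM solution, a stock and not the final concentration. Compounds were 3-fold serially diluted in DMSO. Reaction ran 1 h at room temperature, followed by 1 h development and a stop reagent. Phospho-peptide, no-ATP and DMSO controls were included. IC50 by curve fitting; mean of at least three independent experiments.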

[2] = biological target: Epidermal growth factor receptor (Homo sapiens, UniProt P00533); test: Inhibition of recombinant human wild type GST-tagged EGFR cytoplasmic domain (668 to 1210 residues) expressed in baculovirus using tyr4 peptide as substrate after 1 hr by FRET-based Z'-Lyte assay
Epidermal growth factor receptor, sequence (P00533 whole entry, the tested form may be a part): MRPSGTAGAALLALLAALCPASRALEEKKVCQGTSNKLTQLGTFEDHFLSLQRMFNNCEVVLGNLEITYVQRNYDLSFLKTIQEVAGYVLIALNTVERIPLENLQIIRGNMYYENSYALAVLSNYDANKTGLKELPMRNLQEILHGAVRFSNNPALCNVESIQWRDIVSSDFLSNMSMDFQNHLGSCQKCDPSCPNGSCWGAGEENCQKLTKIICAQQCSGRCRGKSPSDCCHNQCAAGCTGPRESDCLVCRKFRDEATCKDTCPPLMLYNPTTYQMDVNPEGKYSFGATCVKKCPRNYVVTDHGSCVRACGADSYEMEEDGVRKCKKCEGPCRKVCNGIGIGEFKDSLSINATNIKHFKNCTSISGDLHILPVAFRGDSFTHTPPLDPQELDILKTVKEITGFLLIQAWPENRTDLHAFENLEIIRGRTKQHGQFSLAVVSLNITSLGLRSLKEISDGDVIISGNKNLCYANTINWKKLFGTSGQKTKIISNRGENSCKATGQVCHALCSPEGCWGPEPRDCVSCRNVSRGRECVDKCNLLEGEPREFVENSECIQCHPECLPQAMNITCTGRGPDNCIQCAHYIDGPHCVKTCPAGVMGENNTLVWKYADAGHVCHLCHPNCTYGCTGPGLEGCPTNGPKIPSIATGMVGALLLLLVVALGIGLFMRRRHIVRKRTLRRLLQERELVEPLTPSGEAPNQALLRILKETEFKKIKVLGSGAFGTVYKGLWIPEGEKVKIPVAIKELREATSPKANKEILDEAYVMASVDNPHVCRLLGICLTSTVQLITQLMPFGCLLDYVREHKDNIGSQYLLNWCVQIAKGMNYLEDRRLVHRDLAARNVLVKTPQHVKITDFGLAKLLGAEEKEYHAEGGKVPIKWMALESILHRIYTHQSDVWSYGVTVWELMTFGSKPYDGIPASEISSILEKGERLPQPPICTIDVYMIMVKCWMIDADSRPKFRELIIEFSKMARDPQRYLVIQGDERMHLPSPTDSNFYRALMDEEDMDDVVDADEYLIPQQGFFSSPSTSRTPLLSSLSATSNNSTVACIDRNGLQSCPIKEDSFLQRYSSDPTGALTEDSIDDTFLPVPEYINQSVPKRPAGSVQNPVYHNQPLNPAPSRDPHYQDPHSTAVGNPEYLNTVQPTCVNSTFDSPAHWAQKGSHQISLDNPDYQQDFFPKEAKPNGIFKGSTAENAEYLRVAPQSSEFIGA

Homo sapiens = species: Homo sapiens; test: Selectivity ratio of IC50 for recombinant human wild type GST-tagged EGFR cytoplasmic domain (668 to 1210 residues) expressed in baculovirus to IC50 for recombinant human His-tagged CSF1R cytoplasmic domain (538 to 910 residues) expressed in baculovirus; procedure, shortened: as §1

SMILES	IC50 [1] [nM]	IC50 [2] [nM]	Ratio IC50 (Homo sapiens)
CCC(=O)N1CC[C@H](N2C(=O)N(c3ccc(C)cc3)Cc3cnc(Nc4ccc(N5CCN(C)CC5)c(C)c4)nc32)C1	20.6	377	
CCC(=O)N1CC[C@H](N2C(=O)N(c3cc(OC)ccc3F)Cc3cnc(Nc4ccc(N5CCOCC5)c(C)c4)nc32)C1	25.2	626	
CCC(=O)N1CC[C@H](N2C(=O)N(c3cc(OC)ccc3F)Cc3cnc(Nc4ccc(N(C)CCN(C)C)c(C)c4)nc32)C1	10.3	1300	
CCC(=O)N1CC[C@H](N2C(=O)N(c3cc(OC)ccc3F)Cc3cnc(Nc4ccc(N5CCN(C)CC5)c(F)c4)nc32)C1	17.1	1300	
FC(F)(F)c1ccc(CNc2ccc(Cc3c[nH]c4ncc(Cl)cc34)cn2)cn1 [PEXIDARTINIB]		> 10000	
CCC(=O)N1CC[C@H](N2C(=O)N(c3cccc(OC)c3F)Cc3cnc(Nc4ccc(N5CCN(C)CC5)c(C)c4)nc32)C1	4.5	421	99 to 200
CCC(=O)N1CC[C@H](N2C(=O)N(c3cccc(OC(F)(F)F)c3)Cc3cnc(Nc4ccc(N5CCN(C)CC5)c(C)c4)nc32)C1	151	889	
CCC(=O)N1CC[C@H](N2C(=O)N(c3cc(OC)ccc3F)Cc3cnc(Nc4ccc(N5CCN(C)CC5)c(OC)c4)nc32)C1	5.8	600	
CCC(=O)N1CC[C@H](N2C(=O)N(c3cc(OC)ccc3F)Cc3cnc(Nc4ccc(N5CCN(C)CC5)c(Cl)c4)nc32)C1	14.8	1200	
CCC(=O)N1CC[C@H](N2C(=O)N(c3cc(OC)ccc3F)Cc3cnc(Nc4ccc(N5CCN(C)[C@@H](C)C5)c(C)c4)nc32)C1	7.2	715	
CCC(=O)N1CC[C@H](N2C(=O)N(c3cc(OC)ccc3F)Cc3cnc(Nc4ccc(N5C[C@@H](C)N(C)[C@@H](C)C5)c(C)c4)nc32)C1	7.8	888	
CCC(=O)N1CC[C@H](N2C(=O)N(c3cccc(OC)c3)Cc3cnc(Nc4ccc(N5CCN(C)CC5)c(C)c4)nc32)C1	4.5	417	92
CCC(=O)N1CC[C@H](N2C(=O)N(c3cc(OC)ccc3F)Cc3cnc(Nc4ccc(N5CCN(C)CC5)c(C(F)(F)F)c4)nc32)C1	31.9	3400	
CCC(=O)N1CC[C@H](N2C(=O)N(c3cc(OC)ccc3F)Cc3cnc(Nc4ccc(N5CCC6(CCN(C)C6)C5)c(C)c4)nc32)C1 (stereo partly specified)	6.8	296	
CCC(=O)N1CC[C@H](N2C(=O)N(c3cc(OC)ccc3F)Cc3cnc(Nc4ccc(N5CCN(C)CC5)cc4)nc32)C1	13.6	1100	
CCC(=O)N1CC[C@H](N2C(=O)N(c3cc(OC)ccc3F)Cc3cnc(Nc4ccc(N5CCN(C)CC5)cc4OC)nc32)C1	30.4	1600	
CCC(=O)N1CC[C@H](N2C(=O)N(c3cccc(OC)c3Cl)Cc3cnc(Nc4ccc(N5CCN(C)CC5)c(C)c4)nc32)C1	4.4	413	99 to 200
CCC(=O)N1CC[C@H](N2C(=O)N(c3cc(OC)ccc3F)Cc3cnc(Nc4ccc(N5CCCCC5)c(C)c4)nc32)C1	41.2	467	
CCC(=O)N1CC[C@H](N2C(=O)N(c3cc(OC)ccc3F)Cc3cnc(Nc4ccc(N5CCN(C)CC5)c(C(C)C)c4)nc32)C1	25.8	365	
CCC(=O)N1CC[C@H](N2C(=O)N(c3cc(OC)ccc3F)Cc3cnc(Nc4ccc(N5CCN(C6COC6)CC5)c(C)c4)nc32)C1	3.4	302	
CCC(=O)N1CC[C@H](N2C(=O)N(c3cc(OC)ccc3F)Cc3cnc(Nc4ccc(N5CCN(C)CC5)c(CC)c4)nc32)C1	10	518	
CCC(=O)N1CC[C@H](N2C(=O)N(c3ccc(Cl)cc3)Cc3cnc(Nc4ccc(N5CCN(C)CC5)c(C)c4)nc32)C1	14.8	383	
CCC(=O)N1CC[C@H](N2C(=O)N(c3cc(OC)ccc3F)Cc3cnc(Nc4ccc(N5CCN(C)CC5)cc4C)nc32)C1	20.2	2500	
CCC(=O)N1CC[C@H](N2C(=O)N(c3cc(OC)ccc3F)Cc3cnc(Nc4ccc(N5CCC(N(C)C)CC5)c(C)c4)nc32)C1	4.7	286	
CCC(=O)N1CC[C@H](N2C(=O)N(c3cccc(C)c3)Cc3cnc(Nc4ccc(N5CCN(C)CC5)c(C)c4)nc32)C1	16.4	365	

Now those with a lower IC50 [2], led by results:

IC50 [1] [nM]	IC50 [2] [nM]	Ratio IC50 (Homo sapiens)	SMILES
28	257		CCC(=O)N1CC[C@H](N2C(=O)N(c3cccc(OC(F)F)c3)Cc3cnc(Nc4ccc(N5CCN(C)CC5)c(C)c4)nc32)C1
6.2	224		CCC(=O)N1CC[C@H](N2C(=O)N(c3cc(OC)ccc3F)Cc3cnc(Nc4ccc(N5CCC6(CCN(C)CC6)CC5)c(C)c4)nc32)C1
6.5	218		CCC(=O)N1CC[C@H](N2C(=O)N(c3cc(OC)ccc3F)Cc3cnc(Nc4ccc(N5CC6(CCN(C)CC6)C5)c(C)c4)nc32)C1
7	216		CCC(=O)N1CC[C@H](N2C(=O)N(c3cc(OC)ccc3F)Cc3cnc(Nc4ccc(N5C[C@H]6CN(C)C[C@H]6C5)c(C)c4)nc32)C1
4.9	209		CCC(=O)N1CC[C@H](N2C(=O)N(c3cc(OC)ccc3F)Cc3cnc(Nc4ccc(N5CCCN(C)CC5)c(C)c4)nc32)C1
5.8	153		CCC(=O)N1CC[C@H](N2C(=O)N(c3ccc(OC)cc3)Cc3cnc(Nc4ccc(N5CCN(C)CC5)c(C)c4)nc32)C1
25.9	148		CCC(=O)N1CC[C@H](N2C(=O)N(c3cc(OC)ccc3F)Cc3cnc(Nc4ccc(N5CCN(C(C)=O)CC5)c(C)c4)nc32)C1
13.2	144		CCC(=O)N1CC[C@H](N2C(=O)N(c3cccc(Cl)c3)Cc3cnc(Nc4ccc(N5CCN(C)CC5)c(C)c4)nc32)C1
18.1	71.6		CCC(=O)N1CC[C@H](N2C(=O)N(c3ccc(F)cc3)Cc3cnc(Nc4ccc(N5CCN(C)CC5)c(C)c4)nc32)C1
181	52.8		CCCN1CC[C@H](N2C(=O)N(c3ccccc3Cl)Cc3cnc(Nc4ccc(N5CCN(C)CC5)c(C)c4)nc32)C1
15.2	35.8		CCC(=O)N1CC[C@H](N2C(=O)N(c3cccc(F)c3)Cc3cnc(Nc4ccc(N5CCN(C)CC5)c(C)c4)nc32)C1
20.1	29.4		Cc1cc(Nc2ncc3c(n2)N([C@H]2CCN(C(=O)C(C)(C)C)C2)C(=O)N(c2ccccc2Cl)C3)ccc1N1CCN(C)CC1
10.1	28.9		CCCC(=O)N1CC[C@H](N2C(=O)N(c3ccccc3Cl)Cc3cnc(Nc4ccc(N5CCN(C)CC5)c(C)c4)nc32)C1
20.7	28.7		Cc1cc(Nc2ncc3c(n2)N([C@H]2CCN(C(=O)C4CC4)C2)C(=O)N(c2ccccc2Cl)C3)ccc1N1CCN(C)CC1
5.1	27.4		CCC(=O)N1CC[C@H](N2C(=O)N(c3ccccc3OC)Cc3cnc(Nc4ccc(N5CCN(C)CC5)c(C)c4)nc32)C1
22.7	26.6		Cc1cc(Nc2ncc3c(n2)N([C@H]2CCN(C(=O)CN(C)C)C2)C(=O)N(c2ccccc2Cl)C3)ccc1N1CCN(C)CC1
28.4	25.5		Cc1cc(Nc2ncc3c(n2)N([C@H]2CCN(C(=O)C4CCCC4)C2)C(=O)N(c2ccccc2Cl)C3)ccc1N1CCN(C)CC1
30.6	24.9		Cc1cc(Nc2ncc3c(n2)N([C@H]2CCN(C(=O)C4CCCCC4)C2)C(=O)N(c2ccccc2Cl)C3)ccc1N1CCN(C)CC1
20.9	23.4		CCC(=O)N1CC[C@@H](N2C(=O)N(c3ccccc3Cl)Cc3cnc(Nc4ccc(N5CCN(C)CC5)c(C)c4)nc32)C1
10.3	22.2		Cc1cc(Nc2ncc3c(n2)N([C@H]2CCN(C(=O)CC(C)C)C2)C(=O)N(c2ccccc2Cl)C3)ccc1N1CCN(C)CC1
5.2	17.6		CCC(=O)N1CC[C@H](N2C(=O)N(c3ccccc3F)Cc3cnc(Nc4ccc(N5CCN(C)CC5)c(C)c4)nc32)C1
5	15.7		CCC(=O)N1CC[C@H](N2C(=O)N(c3ccccc3Cl)Cc3cnc(Nc4ccc(N5CCN(C)CC5)c(C)c4)nc32)C1
5.5	12.1		CC(=O)N1CC[C@H](N2C(=O)N(c3ccccc3Cl)Cc3cnc(Nc4ccc(N5CCN(C)CC5)c(C)c4)nc32)C1
6.7	8.5		Cc1cc(Nc2ncc3c(n2)N([C@H]2CCN(C(=O)C(C)C)C2)C(=O)N(c2ccccc2Cl)C3)ccc1N1CCN(C)CC1
5.6	7.6		CCC(=O)N1CC[C@H](N2C(=O)N(c3ccccc3C)Cc3cnc(Nc4ccc(N5CCN(C)CC5)c(C)c4)nc32)C1
20	7		Cc1cc(Nc2ncc3c(n2)N([C@H]2CCN(C(=O)CO)C2)C(=O)N(c2ccccc2Cl)C3)ccc1N1CCN(C)CC1
30	0.5		C=CC(=O)N1CC[C@H](N2C(=O)N(c3ccccc3Cl)Cc3cnc(Nc4ccc(N5CCN(C)CC5)c(C)c4)nc32)C1
